Paper PMC5969509 (Chemical Science, 2018)
Like-named read-outs stand apart in the source and are kept apart here. Positions of bridges follow the written chain, without caps; N, C: chain ends. Non-standard residues stand in square brackets, D forms with d. Residues, ends and D or L forms follow the SMILES beside them.

Assays:
[1] = molecular target: tPHD2HisBio (catalytic domain of PHD2, residues 181-426) (Homo sapiens, UniProt Q9GZT9); assay: Biolayer interferometry, tPHD2HisBio immobilised via C-terminal biotin; type: binding
Procedure, shortened: (§1)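 Recombinant protein (tPHD2HisBio or KDM4A) was expressed in E. coli BL21 (DE3) and loaded onto biosensors. Binding was measured by biolayer interferometry as cycles of association and dissociation across a dilution series of test peptide. A DMSO-only sensor included in each run was subtracted to correct for drift, and the traces were fitted globally.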

[2] = molecular target: tPHD2 (Homo sapiens, UniProt Q9GZT9); assay: Biolayer interferometry, tPHD2 immobilised via N-terminal His-tag; type: binding; details: BLI; tPHD2 denatured chemically or thermally
[3] = system: KDM4A; assay: Biolayer interferometry, binding to KDM4A; design: species or system human; details: BLI, 3-fold dilution series
Procedure, shortened: as §1

[4] = molecular target: catalytic domain of PHD2 (residues 181–426, tPHD2) with N-terminal His-tag and C-terminal biotinylation (tPHD2_(HisBio)) (human) (UniProt Q9GZT9); assay: BLI
[5] = molecular target: catalytic domain of PHD2 (residues 181–426, tPHD2) with N-terminal His-tag and C-terminal biotinylation (tPHD2_(HisBio)) (human) (UniProt Q9GZT9); assay: BLI; remark: listed apart in the source
[6] = system: PHD2:HIF1-α complex; assay: 3CBt capture of PHD:HIF1-α complex from RCC4 cell lysates; type: binding; details: RCC4 cells in hypoxia, 3CBt 52 µM, western blot
[7] = system: PHD1; assay: 3CBt capture; type: binding, human; details: protein 10 µM, 3CBt 26 µM, Coomassie SDS-PAGE
[8] = system: PHD2; assay: 3CBt capture; type: binding, human
[9] = system: PHD3; assay: 3CBt capture; type: binding, human; details: 3CBt 26 µM

tPHD2HisBio (catalytic domain of PHD2, residues 181-426), sequence (Q9GZT9 181-426): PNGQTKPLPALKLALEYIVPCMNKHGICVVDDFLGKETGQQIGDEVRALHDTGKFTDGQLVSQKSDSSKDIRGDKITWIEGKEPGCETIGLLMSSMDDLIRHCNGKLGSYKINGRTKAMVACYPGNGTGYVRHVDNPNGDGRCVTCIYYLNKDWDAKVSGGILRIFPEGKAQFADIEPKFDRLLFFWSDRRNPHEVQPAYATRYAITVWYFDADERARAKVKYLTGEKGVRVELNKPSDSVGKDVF
catalytic domain of PHD2 (residues 181–426, tPHD2) with N-terminal His-tag and C-terminal biotinylation (tPHD2_(HisBio)) (human), sequence (Q9GZT9 181-426): as above
tPHD2, sequence (Q9GZT9 181-426): as above

CC(C)C[C@@H]1NC(=O)[C@H](Cc2c[nH]c3ccccc23)NC(=O)[C@H](C(C)C)NC(=O)[C@@H](Cc2ccc(O)cc2)NC(=O)CSC[C@@H](C(N)=O)NC(=O)[C@H]([C@@H](C)O)NC(=O)[C@H](CCCNC(=N)N)NC(=O)[C@H](CO)NC(=O)[C@H](CC(C)C)NC(=O)[C@H](C(C)C)NC(=O)[C@H](Cc2c[nH]c3ccccc23)NC(=O)[C@H]([C@@H](C)O)NC(=O)[C@H](CC(=O)O)NC(=O)[C@H]([C@@H](C)O)NC1=O [3C] ({CH2CO}-[dY]VWLTDTWVLSRTC-NH2; thioether N-14)
Kd [1]: 0.00027 µM
dissociative half-life t1/2 ([1]; BLI, C-terminal biotin immobilisation): 1.13 h
binding to denatured tPHD2 [2]: abolished
binding to KDM4A [3]: almost no detectable binding

C-terminal oxygen dependent domain (CODD), a fragment peptide of HIF1-α
Kd [4]: 5.2 µM
Kd [5]: 6.3 µM

DYVWL T DT W VL SRTCGSGSGSZ (sidechain bridge or staple) [3CBt]
co-purification of HIF1-α and PHDs at endogenous levels [6]: could co-purify HIF1-α and PHDs at endogenous levels
capture of recombinant full length PHD1 [7]: able to capture
capture of endogenous PHD2 from Hep3B cell lysates ([8]; hypoxic (1% O2) Hep3B cells, western blot, 3CBt 13 µM): could be captured
recovery of recombinant full-length PHD2 ([8]; protein 10 µM, 3CBt 26 µM, Coomassie SDS-PAGE): recovered in a 3CBt-dependent manner
recovery of isolated recombinant tPHD2 ([8]; streptavidin magnetic beads, Coomassie SDS-PAGE, tPHD2 100 nM, 3CBt 520 nM): High levels of tPHD2 recovery
capture of endogenous PHD3 from Hep3B cell lysates ([9]; hypoxic conditions, western blot): able to affinity purify
capture of recombinant full length PHD3 ([9]; protein 10 µM, Coomassie SDS-PAGE): able to capture
